Data from ChEMBL document CHEMBL3352317, “Protective mechanisms of acacetin against D-galactosamine and lipopolysaccharide-induced fulminant hepatic failure in mice” (J Nat Prod, 2014).
Calls of active or inactive are those of the source. The calls are words filed in the database; no cut-off is given here.

Experiments:
Mus musculus [1] = experiment: Induction of autophagic flux in GalN/LPS-induced ICR mouse FHF model assessed as increase in LC3-2 protein expression at 100 mg/kg, ip administered 1 hr prior to GalN/LPS challenge measured after 6 hrs by Western blotting analysis relative to control; format: functional, organism-based; design: dose 100 mg/kg
Method in brief: (§1)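 Livers from ICR mice given 100 mg/kg ip (5% DMSO−saline) 1 h before GalN 800 mg/kg/LPS 40 μg/kg, harvested at 6 h. Western blot: 20 μg liver homogenate protein (nuclear extracts for NF-κB), 10−17% SDS-PAGE, PVDF, blocked in 5% milk or BSA, primary antibody overnight at 4 °C, ECL detection; phospho versus total MAPKs; n = 8−10.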

Mus musculus [2] = experiment: Effect on liver histology in ICR mouse at 100 mg/kg, ip after 6 hr by hematoxylin/eosin staining-based assay; conditions: in vivo
Mus musculus [3] = experiment: Induction of autophagic flux in GalN/LPS-induced ICR mouse FHF model assessed as reduction in p62 level at 100 mg/kg, ip administered 1 hr prior to GalN/LPS challenge measured after 6 hrs by Western blotting analysis relative to control; format: functional, organism-based; design: dose 100 mg/kg; method in brief: as §1
Mus musculus [4] = experiment: Induction of autophagic flux in GalN/LPS-induced ICR mouse FHF model assessed as increase in autophagic vacuoles at 100 mg/kg, ip administered 1 hr prior to GalN/LPS challenge measured after 6 hrs by transmission electron microscopy relative to control; format: functional, organism-based; design: dose 100 mg/kg
Method in brief: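 Mice given 100 mg/kg ip 1 h before GalN (800 mg/kg)/LPS (40 μg/kg); liver fixed at 6 h in 2.5% glutaraldehyde, 1% formaldehyde, 100 mM sodium phosphate pH 7.2; ultrathin 60−70 nm sections counterstained with uranyl acetate and lead citrate, autophagic vacuoles counted by transmission electron microscopy; n = 8−10.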

Mus musculus [5] = experiment: Hepatoprotective effect in GalN/LPS-induced ICR mouse FHF model assessed as reduction in NF-kappaB protein expression at 100 mg/kg, ip administered 1 hr prior to GalN/LPS challenge measured after 6 hrs by Western blotting analysis relative to control; format: functional, organism-based; design: dose 100 mg/kg; method in brief: as §1
Mus musculus [6] = experiment: Effect serum ALT level in ICR mouse at 100 mg/kg, ip by spectrophotometry (reference value: 49.6 +/- 9.9 U/L); format: ADME, organism-based; design: dose 100 mg/kg, route intraperitoneal; conditions: in vivo
Mus musculus [7] = experiment: Effect on liver histology in GalN/LPS-induced ICR mouse FHF model assessed as inhibition of increase in inflammatory cell infiltration at 100 mg/kg, ip administered 1 hr prior to GalN/LPS challenge measured after 6 hrs by hematoxylin/eosin staining-based assay; format: functional, organism-based; design: dose 100 mg/kg
Mus musculus [8] = experiment: Hepatoprotective effect in GalN/LPS-induced ICR mouse FHF model assessed as reduction in p38 phosphorylation at 100 mg/kg, ip administered 1 hr prior to GalN/LPS challenge measured after 6 hrs by Western blotting analysis relative to control; format: functional, organism-based; design: dose 100 mg/kg; method in brief: as §1
Mus musculus [9] = experiment: Toxicity in ICR mouse at 100 mg/kg, ip; format: organism-based; design: dose 100 mg/kg, route intraperitoneal; conditions: in vivo
Mus musculus [10] = experiment: Effect on serum TNF-alpha level in ICR mouse at 100 mg/kg, ip by ELISA (reference value: 14.1 +/- 1.1 pg/ml); format: ADME, organism-based; design: dose 100 mg/kg, route intraperitoneal; conditions: in vivo
Mus musculus [11] = experiment: Induction of autophagic flux in GalN/LPS-induced ICR mouse FHF model assessed as increase in Atg-7 protein expression at 100 mg/kg, ip administered 1 hr prior to GalN/LPS challenge measured after 6 hrs by Western blotting analysis relative to control; format: functional, organism-based; design: dose 100 mg/kg; method in brief: as §1
Mus musculus [12] = experiment: Hepatoprotective effect in ip dosed GalN/LPS-induced ICR mouse FHF model assessed as survival rate administered 1 hr prior to GalN/LPS challenge measured up to 24 hrs; format: functional, organism-based
Method in brief: (§2)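 Male 6-week-old ICR mice (24−26 g), fasted 18 h with water allowed. Vehicle (5% DMSO−saline) or drug suspended in it (25, 50, 100 mg/kg) given ip 1 h before ip GalN (800 mg/kg) plus LPS (40 μg/kg, E. coli O111:B4) in PBS. Survival was monitored over 24 h after the challenge. There were 10 mice per group.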

Mus musculus [13] = experiment: Effect on liver histology in GalN/LPS-induced ICR mouse FHF model assessed as inhibition of multiple areas of portal inflammation at 100 mg/kg, ip administered 1 hr prior to GalN/LPS challenge measured after 6 hrs by hematoxylin/eosin staining-based assay; format: functional, organism-based; design: dose 100 mg/kg
Mus musculus [14] = experiment: Hepatoprotective effect in GalN/LPS-induced ICR mouse FHF model assessed as serum ALT level at 100 mg/kg, ip administered 1 hr prior to GalN/LPS challenge measured after 6 hrs by spectrophotometry (reference value: 618.4 +/- 43.7 U/L); format: functional; conditions: route intraperitoneal
Mus musculus [15] = experiment: Hepatoprotective effect in GalN/LPS-induced ICR mouse FHF model assessed as reduction in TLR4 protein expression at 100 mg/kg, ip administered 1 hr prior to GalN/LPS challenge measured after 6 hrs by Western blotting analysis relative to control; format: functional, organism-based; design: dose 100 mg/kg; method in brief: as §1
Mus musculus [16] = experiment: Hepatoprotective effect in GalN/LPS-induced ICR mouse FHF model assessed as reduction in JNK phosphorylation at 100 mg/kg, ip administered 1 hr prior to GalN/LPS challenge measured after 6 hrs by Western blotting analysis relative to control; format: functional, organism-based; design: dose 100 mg/kg; method in brief: as §1
Mus musculus [17] = experiment: Effect on liver histology in GalN/LPS-induced ICR mouse FHF model assessed as inhibition of hepatocellular necrosis at 100 mg/kg, ip administered 1 hr prior to GalN/LPS challenge measured after 6 hrs by hematoxylin/eosin staining-based assay; format: functional, organism-based; design: dose 100 mg/kg
Mus musculus [18] = experiment: Effect on serum IL-6 level in ICR mouse at 100 mg/kg, ip by ELISA (reference value: 96.7 +/- 4.9 pg/ml); format: ADME, organism-based; design: dose 100 mg/kg, route intraperitoneal; conditions: in vivo
Mus musculus [19] = experiment: Hepatoprotective effect in GalN/LPS-induced ICR mouse FHF model assessed as serum ALT level at 50 mg/kg, ip administered 1 hr prior to GalN/LPS challenge measured after 6 hrs by spectrophotometry (reference value: 618.4 +/- 43.7 U/L); format: functional; conditions: route intraperitoneal
Mus musculus [20] = experiment: Hepatoprotective effect in GalN/LPS-induced ICR mouse FHF model assessed as survival rate at 100 mg/kg, ip administered 1 hr prior to GalN/LPS challenge measured after 24 hrs; format: functional; conditions: route intraperitoneal; method in brief: as §2
Hepatocyte = experiment: Hepatoprotective effect in primary hepatocytes (unknown origin); format: functional, cell-based
Mus musculus [21] = experiment: Hepatoprotective effect in GalN/LPS-induced ICR mouse FHF model assessed as serum TNF-alpha level at 100 mg/kg, ip administered 1 hr prior to GalN/LPS challenge measured after 6 hrs by ELISA (reference value: 605.8 +/- 96.8 pg/ml); format: functional; conditions: route intraperitoneal
Mus musculus [22] = experiment: Hepatoprotective effect in GalN/LPS-induced ICR mouse FHF model assessed as serum ALT level at 25 mg/kg, ip administered 1 hr prior to GalN/LPS challenge measured after 6 hrs by spectrophotometry (reference value: 618.4 +/- 43.7 U/L); format: functional; conditions: route intraperitoneal
Mus musculus [23] = experiment: Induction of autophagic flux in GalN/LPS-induced ICR mouse FHF model assessed as […] in Beclin-1 protein expression at 100 mg/kg, ip administered 1 hr prior to GalN/LPS challenge measured after 6 hrs by Western blotting analysis relative to control; format: functional, organism-based; design: dose 100 mg/kg; method in brief: as §1
Mus musculus [24] = experiment: Hepatoprotective effect in GalN/LPS-induced ICR mouse FHF model assessed as serum TNF-alpha level at 100 mg/kg, ip administered 1 hr prior to GalN/LPS challenge measured after 6 hrs by ELISA (reference value: 78.9 +/- 14.9 pg/ml); format: functional; conditions: route intraperitoneal
Mus musculus [25] = experiment: Induction of autophagic flux in GalN/LPS-induced ICR mouse FHF model assessed as increase in Atg-5 protein expression at 100 mg/kg, ip administered 1 hr prior to GalN/LPS challenge measured after 6 hrs by Western blotting analysis relative to control; format: functional, organism-based; design: dose 100 mg/kg; method in brief: as §1
Mus musculus [26] = experiment: Hepatoprotective effect in GalN/LPS-induced ICR mouse FHF model assessed as reduction in ERK phosphorylation at 100 mg/kg, ip administered 1 hr prior to GalN/LPS challenge measured after 6 hrs by Western blotting analysis relative to control; format: functional, organism-based; design: dose 100 mg/kg; method in brief: as §1

With `COc1ccc(-c2cc(=O)c3c(O)cc(O)cc3o2)cc1` [ACACETIN] the Activity (Mus musculus [1]) was “Active”, the Activity (Mus musculus [2]) was “Non-toxic” and the Activity (Mus musculus [3]) was “Active”. The Activity (Mus musculus [4]) was “Active”, the Activity (Mus musculus [5]) was “Active” and the Activity (Mus musculus [6]) was 64.4 U/L. The Activity (Mus musculus [7]) was “Active”, the Activity (Mus musculus [8]) was “Active” and the Activity (Mus musculus [9]) was “Non-toxic”. The Activity (Mus musculus [10]) was 13.1 pg/mL, the Activity (Mus musculus [11]) was “Active” and the Survival (Mus musculus [12]) was “Dose-dependent effect”. For the same compound, the Activity (Mus musculus [13]) was “Active”, the Activity (Mus musculus [14]) was 361.3 U/L and the Activity (Mus musculus [15]) was “Active”. For the same compound, the Activity (Mus musculus [16]) was “Active”, the Activity (Mus musculus [17]) was “Active” and the Activity (Mus musculus [18]) was 131 pg/mL. For the same compound, the Activity (Mus musculus [19]) was 395.6 U/L, the survival at 100 mg/kg (Mus musculus [20]) was 80% and the Activity (Hepatocyte) was “Active”. The Activity (Mus musculus [21]) was 27.4 pg/mL, the Activity (Mus musculus [22]) was 520.1 U/L and the Activity (Mus musculus [23]) was “inactive”. For the same compound, the Activity (Mus musculus [24]) was 27.4 pg/mL, the Activity (Mus musculus [25]) was “Active” and the Activity (Mus musculus [26]) was “Active”.
